In ChEMBL document CHEMBL4376852, “Ligand-Based Design of Allosteric Retinoic Acid Receptor-Related Orphan Receptor γt (RORγt) Inverse Agonists” (J Med Chem, 2020):
pIC50: −log10 of the molar value. In brackets after ≈: the same amount, converted by molar mass.

Legend:
[1] = biological target: T1, Nuclear receptor ROR-gamma (Homo sapiens, UniProt P51449); assay: (§1) Inverse agonist activity at human N-terminal His6-tagged RORgammat LBD (265 to 518 residues) expressed in Escherichia coli BL21 (DE3) assessed as inhibition of N-terminal biotinylated co-activator SRC1 box2 peptide recruitment measured after 30 mins by TR-FRET assay
T1 sequence (P51449 whole entry): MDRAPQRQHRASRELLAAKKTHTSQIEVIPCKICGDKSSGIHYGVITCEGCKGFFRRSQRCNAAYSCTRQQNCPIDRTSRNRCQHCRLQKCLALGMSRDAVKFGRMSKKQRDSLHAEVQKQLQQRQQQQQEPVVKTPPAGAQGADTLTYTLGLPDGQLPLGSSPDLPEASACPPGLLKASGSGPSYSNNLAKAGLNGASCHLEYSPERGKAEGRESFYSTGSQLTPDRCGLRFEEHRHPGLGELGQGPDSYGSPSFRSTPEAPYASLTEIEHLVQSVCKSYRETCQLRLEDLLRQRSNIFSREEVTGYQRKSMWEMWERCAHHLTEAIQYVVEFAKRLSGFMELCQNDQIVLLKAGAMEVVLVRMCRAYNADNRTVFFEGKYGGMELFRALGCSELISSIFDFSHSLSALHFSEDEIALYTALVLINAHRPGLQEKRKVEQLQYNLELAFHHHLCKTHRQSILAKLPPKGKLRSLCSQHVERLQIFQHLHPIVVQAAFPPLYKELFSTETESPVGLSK

[2] = biological target: T2, Peroxisome proliferator-activated receptor gamma (Homo sapiens, UniProt P37231); assay: Inverse agonist activity at His6-tagged PPARgamma LBD (unknown origin) assessed as inhibition of rosiglitazone-induced N-terminal biotinylated co-activator SRC1 box2 peptide recruitment measured after 30 mins by TR-FRET assay
T2 sequence (P37231 whole entry): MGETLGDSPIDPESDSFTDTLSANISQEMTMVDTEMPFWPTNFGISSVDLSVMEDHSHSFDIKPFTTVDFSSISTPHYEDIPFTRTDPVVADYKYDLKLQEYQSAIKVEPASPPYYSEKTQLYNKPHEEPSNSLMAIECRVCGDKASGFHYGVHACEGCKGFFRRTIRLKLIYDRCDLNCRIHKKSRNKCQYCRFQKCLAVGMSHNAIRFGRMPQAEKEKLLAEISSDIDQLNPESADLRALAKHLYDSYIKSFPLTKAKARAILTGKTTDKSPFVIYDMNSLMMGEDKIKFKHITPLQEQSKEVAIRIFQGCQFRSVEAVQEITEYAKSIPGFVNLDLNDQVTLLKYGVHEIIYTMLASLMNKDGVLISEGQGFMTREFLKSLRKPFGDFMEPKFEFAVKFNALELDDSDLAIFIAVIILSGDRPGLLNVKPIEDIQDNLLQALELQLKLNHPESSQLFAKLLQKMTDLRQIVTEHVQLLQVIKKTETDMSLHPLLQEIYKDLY
In short: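 His6-PPARγ-LBD at 100 nM with 100 nM N-terminal biotinylated SRC-1 box2 peptide in 10 mM HEPES, 150 mM NaCl, 5 mM DTT, 0.1% BSA, 0.1 mM CHAPS, pH 7.5, with 1 μM rosiglitazone. Tb anti-His donor, D2-streptavidin acceptor. Compounds in DMSO, 2× dilution series, 2% DMSO final. 30 min at room temperature. IC50 from sigmoidal fit of FRET ratio. Triplicate.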

[3] = biological target: T3, Nuclear receptor ROR-gamma (Homo sapiens) (UniProt P51449); assay: as §1
T3 sequence (whole entry): T1 sequence (P51449 whole entry)

[4] = Protein binding in plasma (unknown origin) at 5 uM measured after 6 hrs by LC-MS based equilibrium dialysis analysis; format: ADME, cell-free; conditions: read-out: PPB (converted)
In short: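 Equilibrium dialysis: plasma incubated with 5 μM compound for 6 h at 37 °C, final compound concentrations determined by LC–MS.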

[5] = Chemical stability of the compound in pH 7.4 aqueous buffer assessed as parent compound remaining at 2 uM measured after 24 hrs by LC-MS analysis; format: physicochemical; conditions: read-out: Stability
In short: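 Compound at 2 μM final in aqueous buffer pH 7.4, sampled at 1, 7 and 24 h; LC–MS quantitation of each aliquot, % remaining expressed relative to the zero time point.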

[6] = Stability in human liver microsomes assessed as parent compound remaining at 5 uM measured after 1 hr in presence of metabolic phase 2 cofactors UDPGA by LC-MS analysis; format: ADME, Microsome; conditions: read-out: Stability
In short: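 Glucuronidation conditions: 5 μM compound with liver microsomes supplemented with UDPGA, 1 h at 37 °C; % remaining determined by LC–MS.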

[7] = Permeability of the compound at 500 uM after 20 hrs by PAMPA; format: ADME
In short: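 Donor compartment starts at 500 μM compound; after 20 h incubation, receiver-well absorbance read by spectrophotometry; permeation normalized to flux across a blank filter.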

[8] = Kinetic solubility of the compound in pH 7.4 aqueous buffer at 500 uM measured after 90 mins by spectrophotometric method; format: physicochemical; conditions: read-out: Kinetic_solubility
[9] = Stability of the compound in plasma (unknown origin) assessed as parent compound remaining at 5 uM measured after 1 hr by LC-MS analysis; format: ADME, cell-free; conditions: read-out: Stability
In short: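 5 μM compound incubated in 100% plasma for 1 h at 37 °C; % remaining by LC–MS.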

[10] = Intrinsic clearance in human liver microsomes at 3 uM measured up to 90 mins in presence of metabolic phase 1 cofactors by LC-MS analysis; format: ADME, Microsome; conditions: 1.5 h
[11] = biological target: T1, Nuclear receptor ROR-gamma; assay: as §1, with “Competitive inverse” for “Inverse”, “mins in absence of RORgamma agonist cholesterol” for “mins”
[12] = biological target: T1, Nuclear receptor ROR-gamma; assay: as §1, with “Competitive inverse” for “Inverse”, “mins in presence of 1 uM RORgamma agonist cholesterol” for “mins”
[13] = biological target: T1, Nuclear receptor ROR-gamma; assay: as §1, with “Competitive inverse” for “Inverse”, “mins in presence of 0.25 uM RORgamma agonist cholesterol” for “mins”

O=C(O)Cc1ccc(NC(=O)c2c(-c3c(Cl)cccc3C(F)(F)F)noc2-c2ccccc2)cc1
pIC50 [1]: < 4.00

O=C(O)c1ccc(NCc2c(-c3c(Cl)cccc3C(F)(F)F)noc2-c2cccc3ccccc23)cc1
pIC50 [1]: < 4.00 | pIC50 [2]: < 4.00

Cc1onc(-c2c(Cl)cccc2C(F)(F)F)c1C(=O)Nc1ccc(C(=O)O)cc1
pIC50 [1]: < 4.00 | inhibition [3]: Dose-dependent effect

O=C(O)c1ccc(C(=O)Nc2c(-c3c(Cl)cccc3C(F)(F)F)noc2-c2ccccc2)cc1
pIC50 [1]: < 4.00

CC(C)(C)OC(=O)c1ccc(NC(=O)c2c(-c3c(Cl)cccc3C(F)(F)F)noc2-c2ccccc2)cc1
pIC50 [1]: < 4.00

O=C(O)c1ccc(NCc2c(-c3c(Cl)cccc3C(F)(F)F)noc2-c2cccs2)cc1
pIC50 [1]: 5.76 | pIC50 [2]: < 4.00

O=C(O)c1ccc(NC(=O)c2c(-c3c(Cl)cccc3C(F)(F)F)noc2-c2ccccc2)cc1
inhibition [3]: Dose-dependent effect | fraction unbound at 6 h, 5 µM [4]: 0.022 | remaining at 24 h, 2 µM [5]: 95.4% | remaining at 1 h, 5 µM [6]: 100% | permeability [7]: 60.1% | solubility kinetic at 1.5 h, 500 µM [8]: 490 µM (≈ 239 µg/mL) | remaining at 1 h, 5 µM [9]: 99.9%

O=C(O)c1ccc(-c2nn(C(=O)c3c(Cl)cccc3C(F)(F)F)c3ccccc23)cc1
fraction unbound at 6 h, 5 µM [4]: 0.001 | remaining at 24 h, 2 µM [5]: 81% | remaining at 1 h, 5 µM [6]: 47.1% | permeability [7]: 23.7% | solubility kinetic at 1.5 h, 500 µM [8]: 390 µM (≈ 173 µg/mL) | remaining at 1 h, 5 µM [9]: 100%

O=C(O)c1ccc(NCc2c(-c3c(Cl)cccc3C(F)(F)F)noc2-c2cc[nH]c2)cc1
fraction unbound at 6 h, 5 µM [4]: 0.001 | remaining at 24 h, 2 µM [5]: 95.3% | remaining at 1 h, 5 µM [6]: 69.8% | permeability [7]: 33.6% | CLH [10]: 20.7 µL/min/mg | solubility kinetic at 1.5 h, 500 µM [8]: 411 µM (≈ 190 µg/mL) | remaining at 1 h, 5 µM [9]: 85.9%

O=C(O)c1c(-c2c(Cl)cccc2C(F)(F)F)noc1-c1ccccc1
pIC50 [1]: < 4.00

O=C(O)c1ccc(NCc2c(-c3c(Cl)cccc3C(F)(F)F)noc2-c2ccccc2)cc1
pIC50 [2]: 4.10

O=C(O)c1ccc(NCc2c(-c3c(Cl)cccc3C(F)(F)F)noc2-c2ccco2)cc1
pIC50 [2]: < 4.00 | remaining at 24 h, 2 µM [5]: 100% | remaining at 1 h, 5 µM [6]: 92.8% | permeability [7]: 50.4% | CLH [10]: 43.2 µL/min/mg | solubility kinetic at 1.5 h, 500 µM [8]: 392 µM (≈ 181 µg/mL) | remaining at 1 h, 5 µM [9]: 86.5%

O=C(O)c1ccc(NCc2c(-c3c(Cl)cccc3C(F)(F)F)noc2-c2cccc(O)c2)cc1
pIC50 [2]: < 4.00

C[C@H]1O[C@@H](O[C@H]2[C@@H](O)C[C@H](O[C@H]3[C@@H](O)C[C@H](O[C@H]4CC[C@@]5(C)[C@H](CC[C@@H]6[C@@H]5C[C@@H](O)[C@]5(C)[C@@H](C7=CC(=O)OC7)CC[C@]65O)C4)O[C@@H]3C)O[C@@H]2C)C[C@H](O)[C@@H]1O [DIGOXIN]
pIC50 [11]: 5.15 | pIC50 [12]: 4.07 | pIC50 [13]: 4.47
